In brackets after ≈: the same amount, converted by molar mass.
Tests used:
MCF7 = assay: Tested in vitro for cytotoxicity against MCF-7 breast cancer cells; assay type: functional; details: Homo sapiens, read-out: ED50 (the source's name)
How it was run: (§1)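 Seven-day in vitro cytotoxicity assay in human tumour cell lines (A-549 lung carcinoma, MCF-7 breast carcinoma, HT-29 colon carcinoma), run by standard protocols; adriamycin tested alongside.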

[1] = Tested for cytotoxicity by using brine shrimp lethality test; assay type: organism-based; details: artemia, in vivo
A549 = assay: Tested in vitro for cytotoxicity against A-549 lung cancer cells; assay type: functional; details: Homo sapiens, read-out: ED50 (the source's name); how it was run: as §1
HT-29 = assay: Tested in vitro for cytotoxicity against H-29 colon cancer cells; assay type: functional; details: Homo sapiens, read-out: ED50 (the source's name); how it was run: as §1

Compound: CCCCCCCCCC[C@@H](O)[C@H]1CC[C@H]([C@H]2CC[C@H]([C@H](O)CCCCCCCCCC[C@H](O)CC3=C[C@H](C)OC3=O)O2)O1
- EC50 (MCF7): 0.852 µg/mL (≈ 1.37 µM)
- LC50 [1]: 0.0256 µg/mL (≈ 0.0411 µM)
- EC50 (A549): 8.43 ng/mL (≈ 0.0135 µM)

Compound: CCCCCCCCCC[C@@H](O)[C@H]1CC[C@H]([C@H]2CC[C@H]([C@H](O)CCCCCCCCC[C@@H](C)CCC3=C[C@H](C)OC3=O)O2)O1
- LC50 [1]: 4600 µg/mL (≈ 7410 µM)

Compound: CCCCCC[C@H](O)CCC[C@@H](O)[C@H]1CC[C@H]([C@H]2CC[C@H]([C@H](O)CCCCCCCCC[C@@H](C)CCC3=C[C@H](C)OC3=O)O2)O1
- LC50 [1]: 0.0049 µg/mL (≈ 0.00769 µM)

Compound: COc1cccc2c1C(=O)c1c(O)c3c(c(O)c1C2=O)C[C@@](O)(C(=O)CO)C[C@@H]3O[C@H]1C[C@H](N)[C@H](O)[C@H](C)O1 [DOXORUBICIN]
- EC50 (MCF7): 0.0176 µg/mL (≈ 0.0324 µM)
- LC50 [1]: 0.257 µg/mL (≈ 0.473 µM)
- EC50 (A549): 0.104 ng/mL (≈ 0.000191 µM)
- EC50 (HT-29): 0.153 ng/mL (≈ 0.000281 µM)

Compound: CCCCCCCCCC[C@@H](C(C)=O)[C@H]1CC[C@H]([C@H]2CC[C@H]([C@@H](CCCC[C@H](CCCC[C@@H](C)CCC3=C[C@H](C)OC3=O)C(C)=O)C(C)=O)O2)O1
- LC50 [1]: 0.0057 µg/mL (≈ 0.00797 µM)

From ChEMBL document CHEMBL1127800, “Asimin, asiminacin, and asiminecin: novel highly cytotoxic asimicin isomers from Asimina triloba” (J Med Chem, 1994)
